Reference: ChEMBL document CHEMBL1132256, “Structure-activity relationships for substituted bis(acridine-4-carboxamides): a new class of anticancer agents” (J Med Chem, 1999)

Tests used:
[1] = tested on: Jurkat; assay: Concentration required to inhibit 50% growth of human Jurkat cells; assay type: functional, cell-based
How it was run: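 Jurkat leukemia (JLC) cells seeded at 3.75 × 10^3 cells/well and exposed to drug for 4 days; growth measured by sulforhodamine assay. IC50 = drug concentration (nM) reducing cell number to 50% of control cultures. Independent assays in duplicate, coefficients of variation ca. 25%.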

[2] = tested on: P388; assay: Inhibitory activity against Murine […]; assay type: functional, cell-based; conditions: Mus musculus
How it was run: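 Murine P388 leukemia cells seeded at 4.5 × 10^3 cells/well, cultured 3 days with drug; growth measured by [3H]TdR uptake. IC50 = drug concentration (nM) reducing cell number to 50% of controls. Independent assays in duplicate, CV ca. 25%.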

[3] = tested on: Jurkat; assay: Ratio of inhibitory activity against doxorubicin resistant jurkat cells to inhibitory activity against wild type human jurkat cells; assay type: functional
How it was run: (§1)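 Wild-type Jurkat (JLC) and its amsacrine-resistant (JLA) or doxorubicin-resistant (JLD) sublines each seeded at 3.75 × 10^3 cells/well, 4 days with drug, sulforhodamine read-out. IC50 (nM) for 50% of control cell number; ratio = resistant-line IC50 divided by JLC IC50. Duplicate assays, CV ca. 25%.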

[4] = tested on: Lewis lung carcinoma cell line; assay: Inhibitory activity of tested against Murine Lewis lung carcinoma; assay type: functional, cell-based; conditions: Mus musculus
How it was run: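 Lewis lung carcinoma (LLTC) cells at 10^3 cells/well, 4-day continuous drug exposure, growth read by sulforhodamine assay. IC50 (nM) = concentration giving 50% of control cell number. Duplicate independent assays, CV ca. 25%.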

[5] = tested on: Jurkat; assay: Ratio of inhibitory activity against amsacrine resistant jurkat cells to inhibitory activity against wild type human jurkat cells; assay type: functional; how it was run: as §1
[6] = tested on: NCI/ADR-RES; assay: inhibitory activity against multi drug resistant NCI/ADR cell line.; assay type: functional; conditions: Homo sapiens
How it was run: (§2)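 Tested in the NCI human cell line panel. GI50 = drug concentration (nM) giving growth inhibition to 50% of controls; values below 10 nM were taken as 10 nM in calculations.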

[7] = tested on: HCT-116; assay: inhibitory activity against colon HCT116 cell line.; assay type: functional; conditions: Homo sapiens; how it was run: as §2
[8] = tested on: SK-OV-3; assay: inhibitory activity against ovarian carcinoma SKOV3 cell line.; assay type: functional; conditions: Homo sapiens; how it was run: as §2
[9] = tested on: MCF7; assay: inhibitory activity against multi drug resistant MCF cell line.; assay type: functional; conditions: Homo sapiens, in the assay text read “MCF7 cell line” for “multi drug resistant MCF cell line”; how it was run: as §2
[10] = tested on: HT-29; assay: inhibitory activity against colon HT-29 cell line.; assay type: functional; conditions: Homo sapiens; how it was run: as §2
[11] = tested on: CAKI-1; assay: inhibitory activity against renal tumor […] cell line.; assay type: functional; conditions: Homo sapiens; how it was run: as §2

Row | SMILES | IC50 [1] [nM] | IC50 [2] [nM] | IC50 [4] [nM] | GI50 [7] [nM] | GI50 [8] [nM] | GI50 [9] [nM] | GI50 [10] [nM] | Ratio [3] | Ratio [5] | GI50 [6] [nM] | GI50 [11] [nM]
1 | CN(CCCNC(=O)c1cccc2cc3cc(Cl)ccc3nc12)CCCNC(=O)c1cccc2cc3cc(Cl)ccc3nc12 | 136 | 170 | 46 | – | – | – | – | 0.9 | 0.8 | – | –
2 | CC(C)c1ccc2nc3c(C(=O)NCCCN(C)CCCNC(=O)c4cccc5cc6cc(C(C)C)ccc6nc45)cccc3cc2c1 | 2080 | 1450 | 2080 | – | – | – | – | 1.1 | 1.1 | – | –
3 | CN(CCCNC(=O)c1cccc2cc3cccc(Br)c3nc12)CCCNC(=O)c1cccc2cc3cccc(Br)c3nc12 | 24 | 15 | 6 | < 10 | 166 | 13 | < 10 | 0.9 | 0.4 | 110 | < 10
4 | CCc1ccc2nc3c(C(=O)NCCCN(C)CCCNC(=O)c4cccc5cc6cc(CC)ccc6nc45)cccc3cc2c1 | 1640 | 1080 | 770 | – | – | – | – | 1.4 | 0.9 | – | –
5 | CN(CCCNC(=O)c1cccc2cc3ccc(F)cc3nc12)CCCNC(=O)c1cccc2cc3ccc(F)cc3nc12 | 52 | 24 | 20 | – | – | – | – | 0.9 | 0.6 | – | –
6 | CN(CCCNC(=O)c1cccc2cc3cc(F)ccc3nc12)CCCNC(=O)c1cccc2cc3cc(F)ccc3nc12 | 96 | 140 | 32 | – | – | – | – | 0.8 | 0.6 | – | –
7 | Cc1cc(C)c2nc3c(C(=O)NCCCN(C)CCCNC(=O)c4cccc5cc6cc(C)cc(C)c6nc45)cccc3cc2c1 | 105 | 210 | 20 | – | – | – | – | 0.8 | 0.5 | – | –
8 | CCc1cccc2cc3cccc(C(=O)NCCCN(C)CCCNC(=O)c4cccc5cc6cccc(CC)c6nc45)c3nc12 | 113 | 170 | 27 | 221 | 10000 | 265 | 1390 | 0.9 | 0.7 | 1340 | 104
9 | Cc1cc(C(=O)NCCCN(C)CCCNC(=O)c2cc(C)cc3cc4ccccc4nc23)c2nc3ccccc3cc2c1 | 255 | 220 | 67 | < 10 | 460 | 546 | 265 | 1.1 | 0.7 | 657 | 247
10 | CC(C)c1cccc2cc3cccc(C(=O)NCCCN(C)CCCNC(=O)c4cccc5cc6cccc(C(C)C)c6nc45)c3nc12 | 2080 | 2760 | 1050 | – | – | – | – | 1.1 | 0.9 | – | –
11 | Cc1ccc(C(=O)NCCCN(C)CCCNC(=O)c2ccc(C)c3cc4cccc(C)c4nc23)c2nc3c(C)cccc3cc12 | 3.9 | 21 | 1.4 | – | – | – | – | 0.7 | 0.3 | – | –
12 | Cc1ccc(Cl)c2cc3cccc(C(=O)NCCCN(C)CCCNC(=O)c4cccc5cc6c(Cl)ccc(C)c6nc45)c3nc12 | 20 | 41 | 8.8 | – | – | – | – | 0.7 | 0.5 | – | –
13 | COc1cccc2c1C(=O)c1c(O)c3c(c(O)c1C2=O)C[C@@](O)(C(=O)CO)C[C@@H]3O[C@H]1C[C@H](N)[C@H](O)[C@H](C)O1 [DOXORUBICIN] | – | 31 | 22 | – | – | – | – | 13 | 4.4 | – | –

Further compounds by falling IC50 [4], results first:

Row | IC50 [1] [nM] | IC50 [2] [nM] | IC50 [4] [nM] | GI50 [7] [nM] | GI50 [8] [nM] | GI50 [9] [nM] | GI50 [10] [nM] | SMILES | Ratio [3] | Ratio [5] | GI50 [6] [nM] | GI50 [11] [nM]
14 | 900 | > 200000 | 2980 | 171 | 8380 | 488 | 727 | CN(CCCNC(=O)c1c(Cl)ccc2cc3ccccc3nc12)CCCNC(=O)c1c(Cl)ccc2cc3ccccc3nc12 | 1.2 | 0.9 | 37000 | 4580
15 | 1070 | 1760 | 1400 | – | – | – | – | CN(CCCNC(=O)c1cccc2cc3cc(C(C)(C)C)ccc3nc12)CCCNC(=O)c1cccc2cc3cc(C(C)(C)C)ccc3nc12 | 1.1 | 1.1 | – | –
16 | 180 | 2130 | 670 | – | – | – | – | CN(CCCNC(=O)c1cccc2cc3cccc(N(C)C)c3nc12)CCCNC(=O)c1cccc2cc3cccc(N(C)C)c3nc12 | 0.9 | 0.7 | – | –
17 | 1020 | 710 | 610 | – | – | – | – | CN(CCCNC(=O)c1cccc2cc3cc(-c4ccccc4)ccc3nc12)CCCNC(=O)c1cccc2cc3cc(-c4ccccc4)ccc3nc12 | 1.1 | 1 | – | –
18 | 225 | 760 | 320 | – | – | – | – | CN(CCCNC(=O)c1cccc2cc3ccc(N(C)C)cc3nc12)CCCNC(=O)c1cccc2cc3ccc(N(C)C)cc3nc12 | 0.6 | 0.3 | – | –
19 | 760 | 970 | 183 | – | – | – | – | CN(CCCNC(=O)c1cccc2cc3cc(N(C)C)ccc3nc12)CCCNC(=O)c1cccc2cc3cc(N(C)C)ccc3nc12 | 0.9 | 1 | – | –
20 | 345 | 430 | 170 | 330 | 12000 | 394 | 103 | COc1cccc2cc3cccc(C(=O)NCCCN(C)CCCNC(=O)c4cccc5cc6cccc(OC)c6nc45)c3nc12 | 0.8 | 0.5 | 1390 | 1490
21 | 355 | 9600 | 160 | – | – | – | – | CN(CCCNC(=O)c1cccc2cc3ccc(C(F)(F)F)cc3nc12)CCCNC(=O)c1cccc2cc3ccc(C(F)(F)F)cc3nc12 | 1.1 | 0.6 | – | –
22 | 177 | 345 | 56 | 130 | 3040 | 530 | 62 | Cc1ccc2cc3cccc(C(=O)NCCCN(C)CCCNC(=O)c4cccc5cc6ccc(C)cc6nc45)c3nc2c1 | 0.9 | 0.7 | 407 | 669
23 | 127 | 400 | 42 | – | – | – | – | CN(CCCNC(=O)c1ccc(Cl)c2cc3ccccc3nc12)CCCNC(=O)c1ccc(Cl)c2cc3ccccc3nc12 | 1 | 0.6 | – | –
24 | 226 | 225 | 35 | – | – | – | – | CN(CCCNC(=O)c1cccc2cc3cc(Br)ccc3nc12)CCCNC(=O)c1cccc2cc3cc(Br)ccc3nc12 | 0.9 | 0.7 | – | –
25 | 51 | 76 | 20 | – | – | – | – | COc1ccc2cc3cccc(C(=O)NCCCN(C)CCCNC(=O)c4cccc5cc6ccc(OC)cc6nc45)c3nc2c1 | 0.8 | 0.5 | – | –
26 | 147 | 132 | 20 | – | – | – | – | COc1ccc2nc3c(C(=O)NCCCN(C)CCCNC(=O)c4cccc5cc6cc(OC)ccc6nc45)cccc3cc2c1 | 1.1 | 0.7 | – | –
27 | 58 | 49 | 18 | – | – | – | – | CN(CCCNC(=O)c1cccc2cc3ccc(Br)cc3nc12)CCCNC(=O)c1cccc2cc3ccc(Br)cc3nc12 | 0.9 | 0.6 | – | –
28 | – | – | 12 | – | – | – | – | COc1cc(NS(C)(=O)=O)ccc1Nc1c2ccccc2nc2ccccc12 [AMSACRINE] | 74 | 85 | – | –
29 | 12 | 48 | 6 | – | – | – | – | Cc1cccc2cc3c(Cl)ccc(C(=O)NCCCN(C)CCCNC(=O)c4ccc(Cl)c5cc6cccc(C)c6nc45)c3nc12 | 0.6 | 0.3 | – | –
30 | 46 | 113 | 5.9 | – | – | – | – | CN(CCCNC(=O)c1cc(Cl)cc2cc3ccccc3nc12)CCCNC(=O)c1cc(Cl)cc2cc3ccccc3nc12 | 0.9 | 0.7 | – | –
31 | 11 | 24 | 3.2 | < 10 | 320 | < 10 | < 10 | Cc1ccc(C)c2nc3c(C(=O)NCCCN(C)CCCNC(=O)c4cccc5cc6c(C)ccc(C)c6nc45)cccc3cc12 | 0.7 | 0.4 | 172 | < 10
32 | 11 | 23 | 1.8 | < 10 | 87 | < 10 | < 10 | Cc1cccc2cc3cccc(C(=O)NCCCN(C)CCCNC(=O)c4cccc5cc6cccc(C)c6nc45)c3nc12 | 0.7 | 0.4 | 116 | < 10
